Screening data: PubChem BioAssay, several laboratories
Rows were chosen to be rich in hits. Some 2.1% of all compounds tested hit in one or more screens of this group.
EBI2 block: EBI2 receptor antagonists, beta-arrestin recruitment, primary screen, cell-based, luminescence, 7a,25-OHC stimulation, uHTS; inhibition, % at 5 µM; 7a,25-OHC stimulated; 0.81% of 360,000 active; AID 651636, 2012; in the data active means inhibition above about 38%;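 further: enzyme fragment complementation signal reports receptor beta-arrestin coupling in cells; 0% = agonist plus DMSO wells and 100% = wells without agonist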
CXCR6 block: CXCR6 receptor inhibitors, primary screen, cell-based, beta-arrestin, luminescence, CHO-K1 PathHunter, 1536-well. AID 602244, 2012. inhibition, % at 20 µM. 0.36% of 360,000 active. C-X-C chemokine receptor type 6 (Homo sapiens), O00574; in the data active means inhibition above about 34%, passing the limit was not always enough;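 further: antagonist mode with CXCL16 agonist at 10 nM final; 0% = 10 nM CXCL16 with DMSO and 100% = unstimulated wells without agonist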
CCR6 antagonist: CCR6 receptor antagonists, primary screen, cell-based, CHO-K1, luminescence, beta-arrestin, uHTS | 0.49% of 340,000 active | CHO-K1 CCR6 PathHunter beta-arrestin, CCL20-stimulated | inhibition, % at 20 µM;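 active means compounds whose inhibition of the agonist-driven luminescence signal at 20 µM reaches about 50%, limit read from the data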;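 further: cells stimulated with CCL20 at 14 nM final; plate controls were DMSO with CCL20 for no effect and DMSO without agonist for full effect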
APJ agonist: agonists of human apelin receptor APJ, primary screen, CHO-K1 cells, PathHunter beta-arrestin, luminescence; P35414; 0% DMSO wells, 100% apelin; activation, % at 20 µM; 0.11% of 330,000 active; AID 2520, 2010;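 active means activation more than six SD over the plate average, tested at 20 µM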;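 further: 0% = DMSO alone and 100% = apelin-13 at 10 nM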
Target sequence (P35414 whole entry, looked up): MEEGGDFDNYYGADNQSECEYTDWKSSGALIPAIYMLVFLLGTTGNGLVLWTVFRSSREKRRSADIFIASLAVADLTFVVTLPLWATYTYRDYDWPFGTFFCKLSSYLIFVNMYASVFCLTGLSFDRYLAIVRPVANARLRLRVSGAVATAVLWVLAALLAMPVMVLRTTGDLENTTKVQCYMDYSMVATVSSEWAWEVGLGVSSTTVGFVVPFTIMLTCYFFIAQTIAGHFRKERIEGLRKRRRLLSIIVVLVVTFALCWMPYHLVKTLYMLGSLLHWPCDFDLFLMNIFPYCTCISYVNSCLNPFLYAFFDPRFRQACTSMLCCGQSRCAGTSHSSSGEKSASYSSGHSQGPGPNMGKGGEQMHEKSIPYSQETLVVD
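Material: engineered CHO-K1 APJ arrestin reporter cells; amount: 1000 CHO-K1 reporter cells seeded per well; incubation: compound stimulation 90 min at 25 °C, detection 60 min; signal: luminescent beta-gal fragment complementation, chemiluminescent substrate; read-out basis: APJ agonist activity; controls: DMSO-only wells as negative, 10 nM Apelin-13 as positive control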
APJ antag: antagonists of human apelin receptor APJ, primary screen, CHO-K1 cells, beta-arrestin complementation, luminescence. P35414. 0.32% of 330,000 active. inhibition, % at 20 µM;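 active means inhibition above about 40% at 20 µM, limit read from the data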;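 further: cells challenged with 10 nM apelin-13 agonist together with compound; plate controls were apelin-13 plus DMSO wells for no effect and DMSO wells lacking apelin-13 for full effect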
HTR2A ag: mouse Htr2a agonists via beta-arrestin recruitment, primary screen, cell-based, luminescence. activation, % at 7.6 µM. AID 624169, 2012. 0.66% of 360,000 active. CHO-K1 mHTR2A beta-arrestin complementation; percent of 30 µM serotonin response. 5-hydroxytryptamine receptor 2A (Mus musculus), P35363;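 active means activation above a run cutoff, the mean activation of all tested compounds plus 3 SD, cut at about 14% in these data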;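 further: 0% = plate median of compound wells and 100% = 30 µM serotonin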
MOR ag counter: OPRM1 agonists via beta-arrestin recruitment, confirmation, counter-screen for mouse HTR2A agonist project, cell-based, luminescence, single concentration. shares compounds with HTR2A ag. U2OS OPRM1 beta-arrestin PathHunter; DMSO 0%, DAMGO 9.3 µM 100%. activation, % at 9.3 µM. 5.3% of 2,300 active. AID 624380, 2012;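 active means mean activation above the mean of DMSO-only wells plus 3 SD, cut at about 0.5% in these data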
m5-HT2A ag conf: mouse HTR2A agonists, beta-arrestin recruitment, confirmation, cell-based, luminescence, CHO-K1 PathHunter, triplicate. shares compounds with HTR2A ag. DMSO 0%, 30 µM serotonin 100%. activation, % at 7.6 µM. 19% of 2,300 active. AID 624381, 2012;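 active means mean activation across triplicates above the hit threshold derived in the original primary screen, cut at about 15% in these data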
Active calls of the source: *; x = no result given.

SMILES | EBI2 block | CXCR6 block | CCR6 antagonist | APJ agonist | APJ antag | HTR2A ag | MOR ag counter | m5-HT2A ag conf
CC(=O)Nc1ccc(S(=O)(=O)N2Cc3cnnn3-c3ccccc3C2C#N)cc1 (centres undefined) | -3 | 7 | 6 | x | x | 4 | x | x
O=C(COc1ccccc1)N1CCN(CC(O)COc2ccccc2)CC1 (centres undefined) | 23 | -4 | 5 | -4 | 4 | -5 | x | x
O=[N+]([O-])c1ccc(N2CCCCC2)c2ncccc12 | 15 | 10 | 12 | -7 | -2 | -4 | x | x
O=P(CN1CCN(c2ccccc2)CC1)(N1CCCCC1)N1CCCCC1 | -1 | 3 | 6 | 0 | 14 | 14* | 0 | 20*
COc1ccccc1CNCCc1ccc(F)cc1 | -13 | -1 | 8 | -3 | 15 | 32* | 0 | 9
COc1ccc2[nH]cc(CCN(C)C)c2c1 | 1 | 12 | -7 | -6 | -4 | 49* | -1 | 36*
COc1ccc(CCNCc2ccccc2F)cc1OC | 0 | 3 | -8 | -3 | 5 | 17* | -1 | 6
Nc1c(C(=O)NCCc2ccccc2)c2nc3ccccc3nc2n1CCN1CCOCC1 | 21 | 2 | 32 | -4 | 22 | 4 | x | x
Cc1cccc(OCC(=O)N2CCN(Cc3ccc4c(c3)OCO4)CC2)c1 | 26 | -2 | 10 | -2 | 10 | 2 | x | x
COc1cc(CNCCc2c[nH]c3ccccc23)cc(OC)c1OC | -2 | -10 | x | x | x | -4 | x | x
Cc1cccc(C)c1OP(N)(=O)Oc1c(C)cccc1C | -9 | -4 | -8 | -2 | 10 | 18* | -1 | -2
O=C(COc1ccc(S(=O)(=O)N2CCOCC2)cc1)N1CCN(Cc2ccc3c(c2)OCO3)CC1 | -20 | -6 | 7 | 1 | -15 | 2 | x | x
COc1ccccc1CNCCc1cccc(Cl)c1 | 7 | 5 | x | x | x | 43* | 0 | 21*
CCCC(CCC)C(=O)OC[N+](C)(C)CCOC(=O)C(O)(c1ccccc1)C1CCCC1 (centres undefined) | -5 | 2 | -13 | -1 | 19 | -2 | x | x
O=c1[nH]c2ccccc2n1C1CCN(C(c2cccs2)c2nnnn2-c2ccc3c(c2)OCCO3)CC1 (centres undefined) | -27 | 11 | x | x | x | 14* | x | 17*
COc1cccc(CN2CCN(C(=O)Cc3ccccc3OC)CC2)c1 | 4 | -10 | 13 | -2 | -7 | 19* | 0 | 10
c1ccc2c(CCNCc3ccc4c(c3)OCO4)c[nH]c2c1 | -5 | -4 | -14 | -1 | 10 | 30* | 0 | 38*
CC(C)N1C(=O)NC(=O)C2(Cc3cc([N+](=O)[O-])ccc3N(C)C2c2ccccc2)C1=O (centres undefined) | 0 | 0 | 30 | -1 | 10 | 5 | x | x
Cc1nn(Cc2ccccc2)c(C)c1C(=O)O | -9 | -2 | 8 | -1 | 7 | 15* | 0.6* | 6
NCCc1c[nH]c2ccc(C(N)=O)cc12 | 0 | 1 | -1 | -2 | -1 | 28* | 0 | 15*
CCCCS(=O)(=O)N1CCN(C(=N)N[N+](=O)[O-])CC1 | 0 | -5 | 9 | 1 | -2 | 1 | x | x
Clc1ccccc1CNCCc1c[nH]c2ccccc12 | 1 | -1 | x | x | x | 23* | 1.1* | 51*
CCCN(CCC)C(=O)Cc1c(-c2ccc(Cl)cc2)nc2c(Cl)cc(Cl)cn12 | 2 | -3 | 1 | 21 | 1 | 15* | -1 | 2
COc1ccc(CCNCc2sccc2C)cc1 | -2 | 0 | 14 | 1 | -4 | 25* | 0 | 9
Cc1ccc(-c2nc3ccc(C)cn3c2CC(=O)N(C)C)cc1 | -3 | 2 | -13 | -7 | -4 | 29* | -1 | -3
SMILES | EBI2 block | CXCR6 block | CCR6 antagonist | APJ agonist | APJ antag | HTR2A ag | MOR ag counter | m5-HT2A ag conf
O=C(COc1ccccc1)N1CCN(Cc2c[nH]c3ccccc23)CC1 | 10 | -9 | 8 | 1 | -12 | 16* | 0 | 7
COc1ccc(CN2Cc3cc(-c4cccc(F)c4)ccc3-n3nncc3C2)cc1 | 0 | -2 | x | x | x | -4 | x | x
COc1cc(OC)c(OC)cc1CNCCc1cccc(F)c1 | -1 | -3 | 7 | -3 | 16 | 4 | x | x
O=C(C(Cc1ccccc1)NS(=O)(=O)c1ccc(F)cc1)N1CCC2(CC1)OCCO2 (centres undefined) | 10 | -4 | -17 | -2 | 13 | 17* | -1 | 1
N#Cc1c(/N=C/C2C(=O)NC(=S)NC2=O)sc2c1CCCC2 | -2 | -12 | -1 | -5 | -6 | 15* | -1 | 36*
Cc1ccsc1CNCCc1ccc(F)cc1 | -3 | 2 | 7 | 0 | 13 | 7 | x | x
CCC1(CC)C(=O)C=CNC1=O | -3 | 3 | 4 | -3 | 12 | 40* | -1 | -4
O=C(O)c1nn(Cc2ccc(Cl)cc2Cl)c2ccccc12 | -2 | 7 | 2 | -1 | 7 | -3 | x | x
COc1cc(C[C@@H](C)N)c(OC)cc1I | 6 | 0 | -1 | -3 | 10 | 61* | 0 | 26*
COc1ccccc1OCC#CCN1CCCC(C)C1 (centres undefined) | 3 | 4 | 7 | -1 | 6 | -3 | x | x
O=c1[nH]c2ccccc2n1C1CCN(C(c2ccccc2)c2nnnn2-c2ccc3c(c2)OCCO3)CC1 (centres undefined) | -28 | -2 | x | x | x | 11 | x | x
Cc1ccccc1CN1CCN(C(=O)Cc2ccccc2)CC1 | 6 | 4 | 13 | 1 | 4 | 17* | -1 | 1
CN1CCCN(C(=O)COc2ccccc2)CC1 | 1 | 7 | 8 | -5 | 17 | 4 | x | x
COC(=O)C1=C(c2ccc(OCc3ccccc3)cc2)C[C@@H]2CC[C@H]1N2C(=O)NCc1ccc(N(C)C)cc1 | 14 | 11 | 16 | 2 | 12 | -4 | x | x
C=CCN1CC[C@]23c4c5ccc(O)c4OC2C(=O)CC[C@@]3(O)C1C5 (some centres undefined) | -1 | 2 | -5 | 7 | -29 | 5 | x | x
CC(N)Cc1c[nH]c2c1ccc1ccccc12 (centres undefined) | -9 | -11 | -5 | 2 | 5 | -9 | x | x
COc1cc(OC)c2c(c1)OCC1CON(C)C21 (centres undefined) | -6 | 0 | 6 | -4 | 10 | 4 | x | x
CCC(=O)N1N=C2C3CCN(CC3)C2C1c1ccc(C)cc1 (centres undefined) | -7 | -4 | 0 | -3 | 4 | -3 | x | x
CC(C)CC1(CCc2ccccc2)C(=O)NC(=O)NC1=O | 6 | -1 | 8 | x | x | 7 | x | x
CC1=CC(C)C(COC(N)=O)(COC(N)=O)C(C)C1 (centres undefined) | -3 | -9 | 0 | -1 | -14 | -2 | x | x
